Results from different studies.
Observed: metabolic stability
Species: human

c1ccc(-c2nc(Nc3ccn4nccc4c3)c3ccccc3n2)nc1 — microsomal CLint (liver microsomes): 120 µL/min/mg
CNS(=O)(=O)Cc1ccc2[nH]cc(CCN(C)C)c2c1 — hepatocyte CLint (hepatocytes; 5 µM): 2.8 µL/min/10⁶ cells
Fc1ccccc1Nc1nc(-c2ccccn2)nc2ccccc12 — microsomal CLint (liver microsomes): 88 µL/min/mg
C[C@@H](N)c1cc(Cl)ccc1Cn1c(=S)[nH]c(=O)c2[nH]ccc21 — hepatocyte CLint (hepatocytes): < 1 µL/min/10⁶ cells
COc1ccnc(-c2nc3ccc(OC)cn3c2Nc2ccc(F)cc2)c1 — microsomal CLint (liver microsomes; 3 µM, pH 7.4): 240 µL/min/mg
NCc1ccccc1 — hepatocyte CLint (hepatocytes; 5 µM): 16.7 µL/min/10⁶ cells
O=c1[nH]c(=S)n(Cc2ccc(Cl)cc2CNCC(F)(F)F)c2cc[nH]c12 — hepatocyte CLint (hepatocytes): 4.3 µL/min/10⁶ cells
CCCN(CCC)CCc1cccc2c1CC(=O)N2 — hepatocyte CLint (hepatocytes; 1 µM): 1.7 µL/min/10⁶ cells
CN(c1ccc(F)cc1)c1c(-c2cc(Cl)ccn2)nc2ccccn12 — microsomal CLint (liver microsomes; 3 µM, pH 7.4): 190 µL/min/mg
COc1cc(OC)cc(N(CCNC(C)C)c2ccc3ncc(-c4cnn(C)c4)nc3c2)c1 — hepatocyte CLint (hepatocytes): 2.53 µL/min/10⁶ cells
C[C@H]1C[C@@H](N2C(=N)N[C@](C)(c3cccc(Nc4ccc(C5CC5)nc4)c3Cl)CC2=O)CCO1 — hepatocyte CLint (hepatocytes; 0.5 µM): 16 µL/min/10⁶ cells
N#Cc1ccccc1-c1nc(N2CCC(c3ccccn3)C2)c2ccccc2n1 (stereo not drawn) — microsomal CLint (liver microsomes): 350 µL/min/mg
Fc1ccc(Nc2c(-c3cccnn3)nc3ccccn23)cc1 — microsomal CLint (liver microsomes; 3 µM, pH 7.4): 64 µL/min/mg
c1ccc(CCNc2nc(-c3ccccn3)nc3ccccc23)nc1 — microsomal CLint (liver microsomes): 42 µL/min/mg
COc1ccnc(-c2nc3ccccn3c2Nc2ccc(F)cc2)c1 — microsomal CLint (liver microsomes; 3 µM, pH 7.4): 120 µL/min/mg
Fc1ccc(Nc2nc(-c3ccccn3)nc3ccccc23)cc1 — microsomal CLint (liver microsomes): 67 µL/min/mg
C[C@H]1C[C@@H](N2C(=N)N[C@](C)(c3cccc(NC(=O)c4cccc(C#N)c4)c3Cl)CC2=O)CCO1 — hepatocyte CLint (hepatocytes; 0.5 µM): 5 µL/min/10⁶ cells
CC(C)(C)[Si](C)(C)OCCN(c1ccc(F)cc1)c1c(-c2ccccn2)nc2ccccn12 — microsomal CLint (liver microsomes; 3 µM, pH 7.4): > 300 µL/min/mg
C=CC(=O)Nc1cc(Nc2nccc(Nc3cc(Cl)c(F)cc3C(C)(C)O)n2)c(OC)cc1N1CC[C@@H](N(C)C)C1 — hepatocyte CLint (hepatocytes): 3.3 µL/min/10⁶ cells
COc1ccc(-c2nc3ccc(OC)cn3c2Nc2ccc(F)cc2)nc1 — microsomal CLint (liver microsomes; 3 µM, pH 7.4): 44 µL/min/mg
c1ccc(C2CCN(c3nc(-c4cnn5c4CCCC5)nc4ccccc34)C2)nc1 (stereo not drawn) — microsomal CLint (liver microsomes): 176 µL/min/mg
